Measurements as given in ChEMBL document CHEMBL3868612, “Discovery of a potent and selective ROMK inhibitor with improved pharmacokinetic properties based on an octahydropyrazino[2,1-c][1,4]oxazine scaffold” (Bioorg Med Chem Lett, 2016).

Key:
[1] = Stability in rat microsomes assessed as compound remaining at 45 mins; assay type: ADME, Microsome; settings: read-out: Stability
[2] = biological target: T1, Inward rectifier potassium channel 13 (Homo sapiens, UniProt O60928); assay: Inhibition of Kir7.1 (unknown origin)
T1 sequence (O60928 whole entry): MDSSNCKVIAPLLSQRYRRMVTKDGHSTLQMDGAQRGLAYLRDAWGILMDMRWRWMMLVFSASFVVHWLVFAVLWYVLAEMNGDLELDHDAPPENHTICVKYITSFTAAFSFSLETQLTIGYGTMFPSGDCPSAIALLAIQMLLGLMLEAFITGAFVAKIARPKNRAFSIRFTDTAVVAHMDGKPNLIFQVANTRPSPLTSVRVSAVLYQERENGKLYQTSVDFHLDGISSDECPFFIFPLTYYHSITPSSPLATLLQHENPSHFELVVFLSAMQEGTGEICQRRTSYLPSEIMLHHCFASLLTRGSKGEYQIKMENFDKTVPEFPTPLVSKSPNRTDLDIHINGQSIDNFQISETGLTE

[3] = Stability in human hepatocytes assessed as compound remaining at 90 mins; assay type: ADME, cell-based, Hepatocyte; settings: read-out: Stability
Rattus norvegicus [4] = assay: Antihypertensive activity in […] rat model assessed as change in systolic blood pressure at 25 mg/kg, po administered qd measured on day 3; assay type: functional
In short: (§1)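 Spontaneously hypertensive rats were dosed orally once daily for 3 days. Systolic blood pressure change was read on day 3 relative to vehicle, with n = 5 per group.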

Rattus norvegicus [5] = assay: Antihypertensive activity in […] rat model assessed as increase in diuresis at 25 mg/kg, po qd measured on day 1 post dose relative to control; assay type: functional
In short: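 Spontaneously hypertensive rats dosed orally once daily for 3 days at 3, 10 and 30 mg/kg (reference diuretic at 25 mg/kg); 24 h urine output on day 1 expressed as fold increase over vehicle-treated rats; n = 5 per group.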

Rattus norvegicus [6] = assay: Antihypertensive activity in […] rat model assessed as change in systolic blood pressure at 3 mg/kg, po administered qd measured on day 3; assay type: functional; in short: as §1
[7] = biological target: T2, Inward rectifier potassium channel 2 (Homo sapiens, UniProt P63252); assay: Inhibition of Kir2.1 (unknown origin)
T2 sequence (P63252 whole entry): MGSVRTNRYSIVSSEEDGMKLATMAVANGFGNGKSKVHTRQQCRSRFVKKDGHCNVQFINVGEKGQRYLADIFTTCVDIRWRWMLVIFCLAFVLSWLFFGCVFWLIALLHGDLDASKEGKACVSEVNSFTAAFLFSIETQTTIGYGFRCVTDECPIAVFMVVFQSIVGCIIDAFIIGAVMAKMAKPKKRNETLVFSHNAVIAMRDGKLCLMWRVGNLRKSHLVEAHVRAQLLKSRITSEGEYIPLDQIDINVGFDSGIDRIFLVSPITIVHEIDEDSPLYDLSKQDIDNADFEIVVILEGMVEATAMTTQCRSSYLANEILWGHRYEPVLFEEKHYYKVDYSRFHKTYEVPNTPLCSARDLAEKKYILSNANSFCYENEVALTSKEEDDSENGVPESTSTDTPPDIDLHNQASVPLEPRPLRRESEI

[8] = Stability in human microsomes assessed as compound remaining at 45 mins; assay type: ADME, Microsome; settings: read-out: Stability
[9] = Unbound fraction in dog plasma; assay type: ADME, cell-free, Canis lupus familiaris
[10] = Half life in Beagle dog at 1 mg/kg, iv or 2 mg/kg, po administered qd; assay type: ADME, organism-based, Canis lupus familiaris; settings: in vivo
[11] = Oral bioavailability in rhesus monkey at 2 mg/kg, qd; assay type: ADME, organism-based, Macaca mulatta; settings: in vivo

## Cc1c([C@@H]2CN3CCN(C(=O)Cc4ccc(-n5cnnn5)cn4)C[C@H]3CO2)ccc(F)c1C#N
[1]
  remaining at 0.75 h: 85%
[2]
  IC50: > 100 µM
[3]
  remaining at 1.5 h: 99%
Rattus norvegicus [4]
  Activity: -12 mmHg
Rattus norvegicus [5]
  fold change (FC): 1.05
Rattus norvegicus [6]
  Activity: -9 mmHg
[7]
  IC50: > 100 µM
[8]
  remaining at 0.75 h: 89%
[9]
  fraction unbound: 0.52
[10]
  half-life: 17.3 h
[11]
  bioavailability: 67%
